From ChEMBL document CHEMBL1151742, “Design, synthesis, and characterization of high-affinity, systemically-active galanin analogues with potent anticonvulsant activities” (J Med Chem, 2008)
Counter-ions that a name gives are not always drawn. The source made the active and inactive calls. The rule behind the calls is not given here. Square brackets hold non-standard residues; d marks the D form. Peptide text beside a SMILES is read from it. * marks the point of attachment. Fmoc = O=C(OCC1c2ccccc2-c2ccccc21)*; Palmitoyl = CCCCCCCCCCCCCCCC(=O)*; Cha = N[C@@H](CC1CCCCC1)C(=O)O; AMC = Cc1cc(=O)oc2cc(N*)ccc12; Sar = CNCC(=O)O

How the values were obtained:
Galanin receptor type 2 [1] = molecular target: T1, Galanin receptor type 2 (Homo sapiens, UniProt O43603); experiment: Binding affinity to human GalR2
T1 sequence (O43603 whole entry): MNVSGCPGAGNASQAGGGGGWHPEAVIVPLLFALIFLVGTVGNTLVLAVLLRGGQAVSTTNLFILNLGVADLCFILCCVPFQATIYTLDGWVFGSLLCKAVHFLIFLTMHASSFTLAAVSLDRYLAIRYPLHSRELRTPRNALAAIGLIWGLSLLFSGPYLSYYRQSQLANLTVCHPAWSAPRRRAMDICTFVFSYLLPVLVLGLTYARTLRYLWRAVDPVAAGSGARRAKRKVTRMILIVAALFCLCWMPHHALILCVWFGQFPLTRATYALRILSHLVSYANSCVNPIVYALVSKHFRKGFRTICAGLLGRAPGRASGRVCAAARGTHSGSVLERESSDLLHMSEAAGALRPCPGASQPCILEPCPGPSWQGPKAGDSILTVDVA

[2] = Metabolic stability in rat serum assessed as half life at pH 7.5; assay type: ADME, cell-free
Procedure, shortened: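 Peptide (final 20 µM) was incubated in 25% rat serum with 0.1 M Tris-HCl pH 7.5 at 37 °C, serum pre-warmed 10 min. Aliquots taken up to 8 h were quenched with 15% TCA in 40% isopropanol, held 15 min at -20 °C and centrifuged. Intact peptide was measured by reversed-phase HPLC peak area, and half-life was calculated from the disappearance.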

Galanin receptor type 2 [3] = molecular target: T1, Galanin receptor type 2; experiment: Displacement of europium-labeled galanin from human GalR2 expressed in CHO-K1 cells; assay type: cell-based
Galanin receptor type 1 = molecular target: T2, Galanin receptor type 1 (Homo sapiens, UniProt P47211); experiment: Displacement of europium-labeled galanin from human GalR1 expressed in HEK293 EBNA cells; assay type: cell-based
T2 sequence (P47211 whole entry): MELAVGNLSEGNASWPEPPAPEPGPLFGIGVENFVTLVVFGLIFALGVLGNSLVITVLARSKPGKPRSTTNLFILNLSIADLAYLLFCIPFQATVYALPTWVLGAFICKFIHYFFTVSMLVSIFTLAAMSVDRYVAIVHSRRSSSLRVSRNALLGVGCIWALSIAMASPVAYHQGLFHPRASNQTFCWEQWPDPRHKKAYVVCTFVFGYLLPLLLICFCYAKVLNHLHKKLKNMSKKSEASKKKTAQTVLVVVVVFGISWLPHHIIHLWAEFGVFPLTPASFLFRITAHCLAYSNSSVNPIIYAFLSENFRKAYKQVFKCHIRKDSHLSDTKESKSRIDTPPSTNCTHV

Mus musculus [4] = experiment: Anticonvulsant activity in CF1 mouse assessed as inhibition of 6 Hz corneal stimulation-induced limbic seizures at 4 mg/kg, ip administered 240 mins before 6 Hz corneal stimulation; assay type: functional, organism-based; set-up: dose 4 mg/kg; details: Limbic system
Procedure, shortened: (§1)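 Each analogue given ip at 4 mg/kg to five groups of CF-1 mice (n = 4 per group), one group per time point. Seizure challenge was 6 Hz corneal stimulation (32 mA for 3 s, corneal electrodes) at 15, 30, 60, 120 or 240 min after dosing. A mouse without a limbic seizure (jaw chomping, vibrissae twitching, forelimb clonus, Straub tail) was counted as protected.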

Mus musculus [5] = experiment: Anticonvulsant activity in CF1 mouse assessed as inhibition of 6 Hz corneal stimulation-induced limbic seizures at 4 mg/kg, ip administered 120 mins before 6 Hz corneal stimulation; assay type: functional, organism-based; set-up: dose 4 mg/kg; details: Limbic system; procedure, shortened: as §1
Mus musculus [6] = experiment: Anticonvulsant activity in CF1 mouse assessed as inhibition of 6 Hz corneal stimulation-induced limbic seizures at 4 mg/kg, ip administered 60 mins before 6 Hz corneal stimulation; assay type: functional, organism-based; set-up: dose 4 mg/kg; details: Limbic system; procedure, shortened: as §1
Mus musculus [7] = experiment: Anticonvulsant activity in CF1 mouse assessed as inhibition of 6 Hz corneal stimulation-induced limbic seizures at 4 mg/kg, ip administered 15 mins before 6 Hz corneal stimulation; assay type: functional, organism-based; set-up: dose 4 mg/kg; details: Limbic system; procedure, shortened: as §1

Kd (Galanin receptor type 2 [1]) [µM] | half-life [2] [h] | Ki (Galanin receptor type 2 [3]) [µM] | Ki (Galanin receptor type 1) [µM] | SMILES | Activity (Mus musculus [4]) | Activity (Mus musculus [5]) | Activity (Mus musculus [6]) | Activity (Mus musculus [7])
24 |  |  |  | Cc1cc(=O)oc2cc(NC(=O)[C@@H](CCCCN)NC(=O)[C@H](CC3CCCCC3)NC(=O)OCC3c4ccccc4-c4ccccc43)ccc12 [GALNON] (Fmoc-[Cha]-[dK]-{AMC}) |  |  |  | 
 | > 10 | 0.022 | 0.0019 | CCCCCCCCCCCCCCCC(=O)NCCCC[C@H](NC(=O)[C@H](CCCCN)NC(=O)[C@H](CCCCN)NC(=O)[C@H](CCCCN)NC(=O)[C@@H]1CCCN1C(=O)CNC(=O)[C@H](CC(C)C)NC(=O)[C@H](CC(C)C)NC(=O)[C@H](Cc1ccc(O)cc1)NC(=O)CNC(=O)[C@H](C)NC(=O)[C@H](CO)NC(=O)[C@H](CC(N)=O)NC(=O)[C@H](CC(C)C)NC(=O)[C@@H](NC(=O)[C@H](Cc1c[nH]c2ccccc12)NC(=O)CNC)[C@@H](C)O)C(N)=O | inactive | inactive |  | 
 |  |  |  | CCCCCCCCCCCCCCCC(=O)NCCCC[C@@H](NC(=O)[C@H](CCCCN)NC(=O)[C@@H](CCCCN)NC(=O)[C@H]1CCCN1C(=O)CNC(=O)[C@H](CC(C)C)NC(=O)[C@H](CC(C)C)NC(=O)[C@H](Cc1ccc(O)cc1)NC(=O)CNC(=O)[C@H](C)NC(=O)[C@H](CO)NC(=O)[C@H](CC(N)=O)NC(=O)[C@H](CC(C)C)NC(=O)[C@@H](NC(=O)[C@H](Cc1c[nH]c2ccccc12)NC(=O)CNC)[C@@H](C)O)C(=O)N[C@@H](CCCCN)C(N)=O |  |  | Active | 
0.0018 |  |  |  | CC(C)C[C@H](NC(=O)[C@H](CC(C)C)NC(=O)[C@H](Cc1ccc(O)cc1)NC(=O)CNC(=O)[C@H](C)NC(=O)[C@H](CO)NC(=O)[C@H](CC(N)=O)NC(=O)[C@H](CC(C)C)NC(=O)[C@@H](NC(=O)[C@@H](N)Cc1c[nH]c2ccccc12)[C@@H](C)O)C(=O)O |  |  |  | 
 | > 10 | 0.051 | 0.0215 | CCCCCCCCCCCCCCCC(=O)NCCCC[C@H](NC(=O)[C@H](CCCCN)NC(=O)[C@H](CCCCN)NC(=O)[C@@H]1CCCN1C(=O)CNC(=O)[C@H](CC(C)C)NC(=O)[C@H](CC(C)C)NC(=O)[C@H](Cc1ccc(O)cc1)NC(=O)CNC(=O)[C@H](C)NC(=O)[C@H](CO)NC(=O)[C@H](CC(N)=O)NC(=O)[C@H](CC(C)C)NC(=O)[C@@H](NC(=O)[C@H](Cc1c[nH]c2ccccc12)NC(=O)CCCCCN)[C@@H](C)O)C(=O)N[C@@H](CCCCN)C(N)=O |  |  |  | Active
 | 8.7 | 0.215 | 0.0415 | CCCCCCCCCCCCCCCC(=O)NCCCC[C@H](NC(=O)[C@H](CCCCN)NC(=O)[C@H](CCCCN)NC(=O)[C@H](CCCCN)NC(=O)[C@H](CCCCN)NC(=O)[C@H](CC(C)C)NC(=O)[C@H](CC(C)C)NC(=O)[C@H](Cc1ccc(O)cc1)NC(=O)CNC(=O)[C@H](C)NC(=O)[C@H](CO)NC(=O)[C@H](CC(N)=O)NC(=O)[C@H](CC(C)C)NC(=O)[C@@H](NC(=O)[C@H](Cc1c[nH]c2ccccc12)NC(=O)CNC)[C@@H](C)O)C(=O)N[C@@H](CCCCN)C(N)=O (H-[Sar]WTLNSAGYLLKKKKK(Palmitoyl)K-NH2) |  | Active |  | 
> 100 |  |  |  | COC(=O)[C@H](CCCCN)NC(=O)[C@]1(C)NC(=O)c2nc(oc2C)[C@](C)(C(=O)NC2c3ccccc3-c3ccccc32)NC(=O)c2nc(oc2C)[C@](C)(C(=O)NCC2CCCCC2)NC(=O)c2nc1oc2C [GALMIC TFA] |  |  |  | 
 | 8.6 | 0.028 | 0.006 | CCCCCCCCCCCCCCCC(=O)NCCCC[C@H](NC(=O)[C@H](CCCCN)NC(=O)[C@@H]1CCCN1C(=O)CNC(=O)[C@H](CC(C)C)NC(=O)[C@H](CC(C)C)NC(=O)[C@H](Cc1ccc(O)cc1)NC(=O)CNC(=O)[C@H](C)NC(=O)[C@H](CO)NC(=O)[C@H](CC(N)=O)NC(=O)[C@H](CC(C)C)NC(=O)[C@@H](NC(=O)[C@H](Cc1c[nH]c2ccccc12)NC(=O)CNC)[C@@H](C)O)C(=O)N[C@@H](CCCCN)C(=O)N[C@@H](CCCCN)C(N)=O | inactive | inactive | inactive | 
 |  |  |  | CCCCCCCCCCCCCCCC(=O)NCCCC[C@H](NC(=O)[C@H](CCCNC(=N)N)NC(=O)[C@H](CCCNC(=N)N)NC(=O)[C@@H]1CCCN1C(=O)CNC(=O)[C@H](CC(C)C)NC(=O)[C@H](CC(C)C)NC(=O)[C@H](Cc1ccc(O)cc1)NC(=O)CNC(=O)[C@H](C)NC(=O)[C@H](CO)NC(=O)[C@H](CC(N)=O)NC(=O)[C@H](CC(C)C)NC(=O)[C@@H](NC(=O)[C@H](Cc1c[nH]c2ccccc12)NC(=O)CNC)[C@@H](C)O)C(=O)N[C@@H](CCCNC(=N)N)C(N)=O | inactive |  | Active | 
 | > 10 | 0.0225 | 0.0053 | CCCCCCCCCCCCCCCC(=O)NCCCC[C@H](NC(=O)[C@H](CCCCN)NC(=O)[C@H](CCCCN)NC(=O)[C@@H]1CCCN1C(=O)CNC(=O)[C@H](CC(C)C)NC(=O)[C@H](CC(C)C)NC(=O)[C@H](Cc1ccc(O)cc1)NC(=O)CNC(=O)[C@H](C)NC(=O)[C@H](CO)NC(=O)[C@H](CC(N)=O)NC(=O)[C@H](CC(C)C)NC(=O)[C@@H](NC(=O)[C@H](Cc1c[nH]c2ccccc12)NC(=O)CN)[C@@H](C)O)C(=O)N[C@@H](CCCCN)C(N)=O | inactive | inactive |  | 
 | 4.8 | 0.0655 | 0.0033 | CCCCCCCCCCCCCCCC(=O)NCCCC[C@H](NC(=O)[C@H](CCCN=C(N)N)NC(=O)[C@H](CCCN=C(N)N)NC(=O)[C@@H]1CCCN1C(=O)CNC(=O)[C@H](CC(C)C)NC(=O)[C@H](CC(C)C)NC(=O)[C@H](Cc1ccc(O)cc1)NC(=O)CNC(=O)[C@H](C)NC(=O)[C@H](CO)NC(=O)[C@H](CC(N)=O)NC(=O)[C@H](CC(C)C)NC(=O)[C@@H](NC(=O)[C@H](Cc1c[nH]c2ccccc12)NC(=O)CNC)[C@@H](C)O)C(=O)N[C@@H](CCCN=C(N)N)C(N)=O |  |  |  | 
 | > 10 | 0.108 | 0.0255 | CCCCCCCCCCCCCCCC(=O)NCCCC[C@H](NC(=O)[C@@H]1CCCN1C(=O)CNC(=O)[C@H](CC(C)C)NC(=O)[C@H](CC(C)C)NC(=O)[C@H](Cc1ccc(O)cc1)NC(=O)CNC(=O)[C@H](C)NC(=O)[C@H](CO)NC(=O)[C@H](CC(N)=O)NC(=O)[C@H](CC(C)C)NC(=O)[C@@H](NC(=O)[C@H](Cc1c[nH]c2ccccc12)NC(=O)CNC)[C@@H](C)O)C(=O)N[C@@H](CCCCN)C(=O)N[C@@H](CCCCN)C(=O)N[C@@H](CCCCN)C(N)=O |  | inactive |  | inactive

SMILES | Kd (Galanin receptor type 2 [1]) [µM] | half-life [2] [h] | Ki (Galanin receptor type 2 [3]) [µM] | Ki (Galanin receptor type 1) [µM] | Activity (Mus musculus [4]) | Activity (Mus musculus [5]) | Activity (Mus musculus [6]) | Activity (Mus musculus [7])
CCCCCCCCCCCCCCCC(=O)NCCCC[C@H](NC(=O)[C@H](CCCCN)NC(=O)[C@H](CCCCN)NC(=O)[C@@H]1CCCN1C(=O)CNC(=O)[C@H](CC(C)C)NC(=O)[C@H](CC(C)C)NC(=O)[C@H](Cc1ccc(O)cc1)NC(=O)CNC(=O)[C@H](C)NC(=O)[C@H](CO)NC(=O)[C@H](CC(N)=O)NC(=O)[C@H](CC(C)C)NC(=O)[C@@H](NC(=O)[C@@H](N)Cc1c[nH]c2ccccc12)[C@@H](C)O)C(=O)N[C@@H](CCCCN)C(N)=O (H-WTLNSAGYLLGPKKK(Palmitoyl)K-NH2) |  | > 10 | 0.048 | 0.387 | inactive |  |  | 
CCCCCCCCCCCCCCCC(=O)NCCCC[C@H](NC(=O)[C@H](CCCCN)NC(=O)[C@H](CCCCN)NC(=O)CNC(=O)[C@H](CC(C)C)NC(=O)[C@H](CC(C)C)NC(=O)[C@H](Cc1ccc(O)cc1)NC(=O)CNC(=O)[C@H](C)NC(=O)[C@H](CO)NC(=O)[C@H](CC(N)=O)NC(=O)[C@H](CC(C)C)NC(=O)[C@@H](NC(=O)[C@H](Cc1c[nH]c2ccccc12)NC(=O)CNC)[C@@H](C)O)C(=O)N[C@@H](CCCCN)C(N)=O |  | 5.6 | 0.075 | 0.0255 | inactive | inactive |  | 
CCCCCCCCCCCCCCCC(=O)NCCCC[C@H](NC(=O)[C@@H](CCCCN)NC(=O)[C@@H](CCCCN)NC(=O)[C@@H]1CCCN1C(=O)CNC(=O)[C@H](CC(C)C)NC(=O)[C@H](CC(C)C)NC(=O)[C@H](Cc1ccc(O)cc1)NC(=O)CNC(=O)[C@H](C)NC(=O)[C@H](CO)NC(=O)[C@H](CC(N)=O)NC(=O)[C@H](CC(C)C)NC(=O)[C@@H](NC(=O)[C@H](Cc1c[nH]c2ccccc12)NC(=O)CNC)[C@@H](C)O)C(=O)N[C@H](CCCCN)C(N)=O |  | > 10 |  | 0.0009 |  |  |  | 
